Measured values taken from ChEMBL document CHEMBL1124735, “Dehydrogenase binding by tiazofurin anabolites” (J Med Chem, 1990).

Columns and labels:
[1] = target: T1, Alcohol dehydrogenase (Equus caballus, UniProt P00327+P00328); assay: In vitro inhibitory activity against horse liver Alcohol dehydrogenase
[2] = target: Glutamate dehydrogenase 1, mitochondrial (Bos taurus, UniProt P00366); assay: In vitro inhibitory activity against bovine liver glutamate dehydrogenase (GDH)
[3] = target: L-lactate dehydrogenase B chain (Sus scrofa, UniProt P00336); assay: In vitro inhibitory activity against pig heart lactate dehydrogenase (LDH)
L-lactate dehydrogenase B chain, sequence (P00336 whole entry): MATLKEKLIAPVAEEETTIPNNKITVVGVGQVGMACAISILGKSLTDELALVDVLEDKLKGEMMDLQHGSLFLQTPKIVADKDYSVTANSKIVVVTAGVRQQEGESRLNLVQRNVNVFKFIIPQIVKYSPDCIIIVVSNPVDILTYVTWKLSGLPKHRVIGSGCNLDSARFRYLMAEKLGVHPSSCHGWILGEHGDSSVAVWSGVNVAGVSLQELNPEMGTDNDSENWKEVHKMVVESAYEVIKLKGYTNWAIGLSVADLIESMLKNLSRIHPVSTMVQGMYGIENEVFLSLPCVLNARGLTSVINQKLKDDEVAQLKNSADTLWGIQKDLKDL
Method in brief: (§1)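 Pig heart enzymes (cytoplasmic MDH or LDH, from ammonium sulfate suspension) assayed in 0.05 M Tris HCl pH 9.0, with NAD as substrate; rates from NADH appearance by A340 (ε 6.22 mM⁻¹cm⁻¹) or fluorescence calibrated against NADH standards. Run at least in duplicate; kinetic constants from Lineweaver-Burk plots by linear regression.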

[4] = target: T1, Alcohol dehydrogenase; assay: In vitro inhibitory activity against horse liver Alcohol dehydrogenase (ADH)
[5] = target: T2, Malate dehydrogenase, cytoplasmic (Sus scrofa, UniProt P11708); assay: In vitro inhibitory activity against pig heart cytoplasmic malate dehydrogenase (MDH); method in brief: as §1
T2 sequence (P11708 whole entry): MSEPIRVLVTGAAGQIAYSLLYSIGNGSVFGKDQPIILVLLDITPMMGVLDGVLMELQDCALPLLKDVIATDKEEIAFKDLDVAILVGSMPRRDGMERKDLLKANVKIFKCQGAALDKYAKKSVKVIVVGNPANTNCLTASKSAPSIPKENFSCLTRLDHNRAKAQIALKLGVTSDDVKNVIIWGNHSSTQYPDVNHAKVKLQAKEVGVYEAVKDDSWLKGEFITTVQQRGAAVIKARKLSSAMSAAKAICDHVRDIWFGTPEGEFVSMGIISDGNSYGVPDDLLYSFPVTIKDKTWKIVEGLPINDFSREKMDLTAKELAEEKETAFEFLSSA

[6] = target: T1, Alcohol dehydrogenase; assay: Dissociation constant from Alcohol dehydrogenase; format: protein assay

Glutamate dehydrogenase 1, mitochondrial, sequence (P00366 whole entry): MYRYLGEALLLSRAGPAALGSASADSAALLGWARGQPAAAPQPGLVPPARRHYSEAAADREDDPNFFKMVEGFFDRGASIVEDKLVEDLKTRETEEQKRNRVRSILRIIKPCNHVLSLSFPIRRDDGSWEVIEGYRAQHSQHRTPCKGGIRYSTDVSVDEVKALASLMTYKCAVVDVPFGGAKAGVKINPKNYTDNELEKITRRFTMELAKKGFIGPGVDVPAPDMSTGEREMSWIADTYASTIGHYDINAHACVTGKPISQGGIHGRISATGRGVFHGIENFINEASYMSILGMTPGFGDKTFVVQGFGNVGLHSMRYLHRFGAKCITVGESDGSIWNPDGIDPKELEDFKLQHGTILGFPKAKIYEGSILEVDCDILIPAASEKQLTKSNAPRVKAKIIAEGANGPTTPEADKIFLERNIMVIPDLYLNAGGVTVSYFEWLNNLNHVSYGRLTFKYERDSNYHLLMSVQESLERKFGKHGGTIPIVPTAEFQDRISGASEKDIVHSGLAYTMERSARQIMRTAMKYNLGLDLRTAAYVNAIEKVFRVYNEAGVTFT

| Structure (SMILES) | Ki [1] | Ki [2] | Ki [3] | Ki [4] | Ki [5] | Kd [6] |
| --- | --- | --- | --- | --- | --- | --- |
| NC(=O)c1csc([C@@H]2O[C@H](CO)[C@@H](O)[C@H]2O)n1 [TIAZOFURIN] | > 10 mM | > 10000 µM | – | – | – | – |
| NC(=O)c1csc([C@@H]2O[C@H](COP(=O)(O)O)[C@@H](O)[C@H]2O)n1 | 0.105 mM | 65.2 µM | – | – | – | – |
| NC(=O)c1csc([C@H]2O[C@@H](COP(=O)(O)OP(=O)(O)OC[C@H]3O[C@@H](n4cnc5c(N)ncnc54)[C@H](O)[C@@H]3O)[C@H](O)[C@@H]2O)n1 | – | 4.5 µM | 25.2 µM | 26.5 µM | 36.3 µM | 27 µM |
| NC(=O)c1ccc[n+]([C@@H]2O[C@H](COP(=O)([O-])O)[C@@H](O)[C@H]2O)c1 [BETANMN] | > 10 mM | > 10000 µM | – | – | – | – |
